Measured values: ChEMBL document CHEMBL1123086, “8-Substituted guanosine and 2'-deoxyguanosine derivatives as potential inducers of the differentiation of Friend erythroleukemia cells” (1985)

Experiments:
[1] = system: Friend leukemia cell line; assay: Inhibitory activity against cellular replication in Friend erythroleukemia cells as growth inhibition.; assay type: functional; details: Mus musculus, read-out: ID50 (the source's name)
Outline: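 Exponentially growing parental Friend erythroleukemia cells at (7–8) × 10⁴ cells/mL in DMEM with 15% FBS under 10% CO₂. Incubated with graded 2.5-fold concentration steps. Cell number was counted on day 3 with a particle counter, and percent growth inhibition was calculated from log cell number.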

[2] = system: Friend leukemia cell line; assay: Inhibitory activity against cellular differentiation in Friend erythroleukemia cells as percentage of benzidine - positive cells.; assay type: functional, Mus musculus
Outline: (§1)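 Parental Friend murine erythroleukemia cells in exponential growth, seeded at (7–8) × 10⁴ cells/mL in Dulbecco's modified Eagle's MEM with 15% fetal bovine serum and 2 mM L-glutamine under 10% CO₂. Exposed to graded 2.5-fold concentration increases. On day 6, hemoglobin-containing cells staining blue with acidic 3,3',5,5'-tetramethylbenzidine peroxide were counted cytologically and reported as percent benzidine-positive cells.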

[3] = system: Friend leukemia cell line; assay: Inhibitory activity against cellular differentiation in Friend erythroleukemia cells as optimal concentration required for maximum activity.; assay type: functional, Mus musculus; outline: as §1
[4] = system: Friend erythroleukemia cells, HGPRT- (Mus musculus); assay: Inhibitory activity against cellular replication in hypoxanthine-guanine phosphoribosyltransferase (HGPRT-) Friend murine erythroleukemia cells.; details: read-out: ID50 (the source's name)

IC50 [1] | IC50 [4] | SMILES | Benzidine positive cells [2] | Optimal concentration [3]
> 5 mM | > 5 mM | Nc1nc(O)c2nc(OCc3ccccc3)n([C@H]3C[C@H](O)[C@@H](CO)O3)c2n1 | 7% | 7 mM
> 5 mM | > 5 mM | Nc1nc(O)c2nc(Br)n([C@H]3C[C@H](O)[C@@H](CO)O3)c2n1 | 20% | 7 mM
3.5 mM | 3.5 mM | Nc1nc(O)c2nc(S)n([C@@H]3O[C@H](CO)[C@@H](O)[C@H]3O)c2n1 | 4% | 2 mM
> 8 mM | > 8 mM | Nc1nc(O)c2nc(OCc3ccccc3)n(C3O[C@H](CO)[C@@H](O)[C@H]3O)c2n1 (stereo partly specified) | 4% | 8 mM
0.29 mM | 0.49 mM | Nc1nc(O)c2ncn([C@H]3C[C@H](O)[C@@H](CO)O3)c2n1 [DEOXYGUANOSINE] | 0% | 
2.9 mM | 4.9 mM | CNc1nc2c(=O)[nH]c(N)nc2n1[C@@H]1O[C@H](CO)[C@@H](O)[C@H]1O | 42% | 1 mM
> 5 mM | > 5 mM | CN(C)c1nc2c(=O)[nH]c(N)nc2n1[C@@H]1O[C@H](CO)[C@@H](O)[C@H]1O | 68% | 5 mM
> 5 mM |  | Nc1nc(O)c2nc(NO)n(C3O[C@H](CO)[C@@H](O)[C@H]3O)c2n1 (stereo partly specified) | 7% | 6 mM
1.7 mM | 1.7 mM | Nc1nc(O)c2nc(N)n([C@@H]3O[C@H](CO)[C@@H](O)[C@H]3O)c2n1 | 34% | 0.4 mM
5.1 mM | 5.1 mM | Nc1nc2c(nc(Br)n2[C@@H]2O[C@H](CO)[C@@H](O)[C@H]2O)c(=O)[nH]1 | 6% | 5 mM
> 8 mM | > 8 mM | COc1nc2c(O)nc(N)nc2n1C1O[C@H](CO)[C@@H](O)[C@H]1O (stereo partly specified) | 7% | 8 mM
1.2 mM | 7.8 mM | Nc1nc2c(ncn2[C@@H]2O[C@H](CO)[C@@H](O)[C@H]2O)c(=O)[nH]1 [GUANOSINE] | 0% | 
> 8 mM | > 8 mM | CSc1nc2c(O)nc(N)nc2n1C1O[C@H](CO)[C@@H](O)[C@H]1O (stereo partly specified) | 11% | 5 mM
 |  | C[S+](C)[O-] [DIMETHYL SULFOXIDE] | 70% | 200 mM
> 5 mM | > 5 mM | COc1nc2c(O)nc(N)nc2n1[C@H]1C[C@H](O)[C@@H](CO)O1 | 22% | 5 mM
3.6 mM | 3.6 mM | [N-]=[N+]=Nc1nc2c(O)nc(N)nc2n1C1O[C@H](CO)[C@@H](O)[C@H]1O (stereo partly specified) | 12% | 2 mM
5.4 mM | 10 mM | CS(=O)(=O)c1nc2c(O)nc(N)nc2n1C1O[C@H](CO)[C@@H](O)[C@H]1O (stereo partly specified) | 30% | 5 mM
0.39 mM | 0.39 mM | Nc1nc2c([nH]c(=O)n2[C@H]2C[C@H](O)[C@@H](CO)O2)c(=O)[nH]1 | 62% | 0.2 mM
8 mM | 8 mM | Nc1nc2c(nc(O)n2[C@@H]2O[C@H](CO)[C@@H](O)[C@H]2O)c(=O)[nH]1 [8-HYDROXYGUANOSINE] | 33% | 5 mM
